Results published in ChEMBL document CHEMBL1139532, “Synthesis and monoamine transporter binding properties of 3alpha-(substituted phenyl)nortropane-2beta-carboxylic acid methyl esters. Norepinephrine transporter selective compounds” (J Med Chem, 2005).

Tests used:
[1] = target: T1, Sodium-dependent serotonin transporter (Rattus norvegicus, UniProt P31652); experiment: Inhibition of [3H]paroxetine binding to rat cortex serotonin transporter
In short: (§1)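 Male Sprague-Dawley rat (200-250 g) brain tissue, 1.5 mg original wet weight, in 50 mM Tris, 120 mM NaCl, 5 mM KCl, pH 7.4, with 0.2 nM [3H]paroxetine and 10 test concentrations, 90 min at room temperature. 1 µM citalopram defines nonspecific binding. GF/B filtration.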

[2] = target: T2, Norepinephrine transporter (Rattus norvegicus, UniProt Q9WTR4); experiment: Inhibition of [3H]nisoxetine binding to rat cerebral cortex norepinephrine transporter; type: tissue-based
In short: (§2)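 Male Sprague-Dawley rat (200-250 g) cerebral cortex, 8 mg per tube, in 50 mM Tris, 120 mM NaCl, 5 mM KCl, pH 7.4 at 4 °C, with [3H]nisoxetine and 10 test concentrations. 1 µM desipramine defines nonspecific binding. GF/B filtration, ice-cold washes.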

[3] = target: T1, Sodium-dependent serotonin transporter; experiment: Displacement of [3H]paroxetine from serotonin transporter (5-HT) of rat cerebral cortex; type: tissue-based; in short: as §1
[4] = target: Sodium-dependent dopamine transporter (Rattus norvegicus, UniProt P23977); experiment: Inhibition of [3H]WIN-35428 binding to rat striatal dopamine transporter
[5] = target: T2, Norepinephrine transporter; experiment: Displacement of [3H]nisoxetine from norepinephrine transporter (NET) of rat cerebral cortex; type: tissue-based; in short: as §2

T2 sequence (Q9WTR4 whole entry): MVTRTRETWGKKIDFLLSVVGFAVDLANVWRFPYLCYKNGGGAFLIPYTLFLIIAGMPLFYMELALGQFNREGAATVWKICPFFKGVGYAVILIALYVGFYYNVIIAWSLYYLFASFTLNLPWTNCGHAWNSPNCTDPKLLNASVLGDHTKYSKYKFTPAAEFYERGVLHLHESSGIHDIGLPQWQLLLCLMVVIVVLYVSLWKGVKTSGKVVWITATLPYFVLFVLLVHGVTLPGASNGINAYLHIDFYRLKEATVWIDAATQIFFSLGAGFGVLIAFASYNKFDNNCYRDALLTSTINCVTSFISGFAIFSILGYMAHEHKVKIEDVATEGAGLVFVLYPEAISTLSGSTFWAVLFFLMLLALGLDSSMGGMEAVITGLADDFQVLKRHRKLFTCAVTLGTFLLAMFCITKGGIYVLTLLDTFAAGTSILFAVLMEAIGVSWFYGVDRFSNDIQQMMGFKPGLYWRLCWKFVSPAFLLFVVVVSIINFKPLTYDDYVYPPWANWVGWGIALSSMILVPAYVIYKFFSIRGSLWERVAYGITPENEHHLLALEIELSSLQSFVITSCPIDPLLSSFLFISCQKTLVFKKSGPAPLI
T1 sequence (P31652 whole entry): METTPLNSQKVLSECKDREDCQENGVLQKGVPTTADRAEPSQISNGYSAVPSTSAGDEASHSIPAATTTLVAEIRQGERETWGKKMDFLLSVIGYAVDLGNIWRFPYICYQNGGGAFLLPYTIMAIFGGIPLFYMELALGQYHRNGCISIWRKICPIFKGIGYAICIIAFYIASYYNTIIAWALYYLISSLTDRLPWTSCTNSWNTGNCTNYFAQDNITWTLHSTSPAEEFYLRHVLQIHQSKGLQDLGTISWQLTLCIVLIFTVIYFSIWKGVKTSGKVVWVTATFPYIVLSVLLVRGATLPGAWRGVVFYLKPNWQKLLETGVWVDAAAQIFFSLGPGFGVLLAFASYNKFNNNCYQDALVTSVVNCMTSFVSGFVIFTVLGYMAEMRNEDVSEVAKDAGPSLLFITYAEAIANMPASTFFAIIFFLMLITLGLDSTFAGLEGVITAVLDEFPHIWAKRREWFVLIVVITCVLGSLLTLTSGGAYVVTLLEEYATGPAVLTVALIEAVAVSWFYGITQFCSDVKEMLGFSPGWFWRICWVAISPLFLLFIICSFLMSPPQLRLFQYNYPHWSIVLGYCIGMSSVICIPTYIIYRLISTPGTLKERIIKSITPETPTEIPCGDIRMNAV
Chain of Sodium-dependent dopamine transporter (P23977 whole entry): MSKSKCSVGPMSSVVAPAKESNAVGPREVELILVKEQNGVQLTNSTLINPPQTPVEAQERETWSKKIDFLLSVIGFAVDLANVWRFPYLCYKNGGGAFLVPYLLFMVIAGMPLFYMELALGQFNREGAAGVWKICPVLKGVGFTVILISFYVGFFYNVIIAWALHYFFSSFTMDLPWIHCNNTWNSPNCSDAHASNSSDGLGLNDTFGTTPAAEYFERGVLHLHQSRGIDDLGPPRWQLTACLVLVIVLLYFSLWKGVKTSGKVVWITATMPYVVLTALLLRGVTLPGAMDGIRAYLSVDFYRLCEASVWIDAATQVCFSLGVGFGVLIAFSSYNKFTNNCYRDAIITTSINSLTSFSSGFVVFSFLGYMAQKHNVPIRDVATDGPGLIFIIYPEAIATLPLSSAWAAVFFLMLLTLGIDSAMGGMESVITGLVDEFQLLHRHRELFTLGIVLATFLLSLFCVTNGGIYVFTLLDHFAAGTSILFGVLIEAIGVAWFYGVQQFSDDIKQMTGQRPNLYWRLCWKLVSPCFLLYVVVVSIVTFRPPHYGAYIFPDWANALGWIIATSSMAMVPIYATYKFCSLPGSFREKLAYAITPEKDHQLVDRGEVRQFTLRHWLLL

Structure (SMILES)	IC50 [1] [µM]	IC50 [2] [µM]	Ki [3] [µM]	IC50 [4] [µM]	Ki [5] [µM]
COC(=O)C1C(c2ccc(F)c(C)c2)CC2CCC1N2C (centres undefined)	1.16	0.148	0.258	0.0137	0.074
COC(=O)C1C(c2ccc(C)c(F)c2)CC2CCC1N2C (centres undefined)	1.15	–	0.282	0.00738	0.0224
COC(=O)C1C2CCC(CC1c1cccc(F)c1)N2 (centres undefined)	0.11	0.0097	0.0268	0.00236	0.004
COC(=O)C1C2CCC(CC1c1ccc(F)c(C)c1)N2 (centres undefined)	0.0698	0.00423	0.0171	0.00938	0.00212
COC(=O)C1C2CCC(CC1c1ccc(C)c(F)c1)N2 (centres undefined)	0.0974	0.00086	0.0238	0.009	0.00043
COC(=O)C1C2CCC(CC1c1ccc(F)c(F)c1)N2 (centres undefined)	0.226	0.0063	0.0553	0.00561	0.0026
COC(=O)C1C2CCC(CC1c1cc(F)cc(F)c1)N2 (centres undefined)	0.0558	0.0041	0.0137	0.00235	0.00205
